# Assay results gathered from unrelated publications.
# Each line is one published result; the experiments were not run side by side.
# Target: 5-hydroxytryptamine receptor 7 (HTR7, Homo sapiens, UniProt P34969)
# Tested at: 10 µM
Structure (SMILES),effect on,technique,inhibition
C[C@@H](c1cccc(C#N)c1)n1cc(Cl)cc(C(N)=O)c1=N,ligand displacement,,4.17%
CCCNc1nc2ccccc2n1Cc1ccc(Cl)cc1,ligand displacement,,13.5%
COc1cc2c3c(c1OC)-c1cc4c(cc1CC3N(C)CC2)OCO4 (racemic),ligand displacement,radioligand,96.7%
Oc1cccc(Nc2nc(-c3ccc(F)cc3F)cs2)c1,ligand displacement,radioligand,-31.9%
COc1cc2c3c(c1OC)-c1cc4c(cc1CC3N(C)CC2c1ccccc1)OCO4 (stereo not drawn),ligand displacement,radioligand,< 50%
CCN(CC)c1ccc(C2Nc3ccc(C(=O)c4ccccc4)cc3NC3=C2C(=O)CC(C)(C)C3)cc1 (stereo not drawn),ligand displacement,radioligand,4%
N#Cc1cc(Cn2c(N3CCCC3)nc3ccccc32)ccc1F,ligand displacement,,-11.2%
COc1cc(NC(C)=O)c(Cl)cc1C(=O)Nc1nccs1,ligand displacement,radioligand,-7.7%
CC(C)(C)OC(=O)N1CCCC1CNC1CCC(c2cc(F)ccc2F)(S(=O)(=O)c2ccc(Cl)cc2)CC1 (stereo not drawn),cell-free assay,,70.7%
